# Sampled rows, rich in hits. Any-hit rate of the full collection: about 2.6%.
# E-sel inducer: E-selectin induction on HUVECs; activation, % at 7.58 µM; actives 0.37% (n = 260,000); HUVEC E-selectin immunofluorescence imaging; normalized: neutral wells 0, TNF-alpha wells 100;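 active = mean E-selectin-positive cell signal at least 10% of the positive control, reached in at least 60% of replicates, without over 20% cell loss; inconclusive = no rule given, readout overlaps actives, possibly toxicity-flagged; inactive = the rest, including those meeting only one limit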
#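 Read-out basis: % PE-positive cells; Test system: HUVEC primary endothelial cells; Technique: immunofluorescence imaging; Dosing: single-point compound dose.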
# DENV2 CPE: inhibitors of DENV2 cytopathic effect | DENV2-infected cells, cytopathic effect rescue, plate reader | AID 651640 | actives 1.7% (n = 350,000) | CPE inhibition, % at 9.99 µM; in the data active = CPE inhibition above about 20%, passing the limit was not always enough; inconclusive = no clear call, values can overlap the other calls; tested in BHK-21 cells;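 also: 0% = median of neutral control wells and 100% = median of positive control wells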
# miR-122 sensor: miR-122 inhibition in Huh7 cells | Huh7 miR-122 Renilla luciferase sensor, 48 h; neutral wells = 0, positive control = 100 | activation (reporter increase), % at 12.5 µM | AID 602342 | actives 0.3% (n = 340,000);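 active = mean replicate activation score at least 90 and every replicate individually at or above 90; inconclusive = only one of the two criteria met; inactive = neither criterion met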;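 also: higher luciferase means less miR-122 activity so hits act as miR-122 inhibitors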
# ERAP1 inh: inhibitors of human ERAP1 aminopeptidase | Q9NZ08 | recombinant ERAP1, Leu-AMC fluorescence, 60 min | inhibition, % at 10.7 µM | actives 0.15% (n = 340,000);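 active = mean replicate inhibition of at least 30%, or all replicates individually reaching that 30% level; inactive = mean below 30% and not every replicate reaching it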;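 also: 0% = neutral control wells and 100% = L-leucinethiol positive control wells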
# Target sequence (Q9NZ08 whole entry, looked up): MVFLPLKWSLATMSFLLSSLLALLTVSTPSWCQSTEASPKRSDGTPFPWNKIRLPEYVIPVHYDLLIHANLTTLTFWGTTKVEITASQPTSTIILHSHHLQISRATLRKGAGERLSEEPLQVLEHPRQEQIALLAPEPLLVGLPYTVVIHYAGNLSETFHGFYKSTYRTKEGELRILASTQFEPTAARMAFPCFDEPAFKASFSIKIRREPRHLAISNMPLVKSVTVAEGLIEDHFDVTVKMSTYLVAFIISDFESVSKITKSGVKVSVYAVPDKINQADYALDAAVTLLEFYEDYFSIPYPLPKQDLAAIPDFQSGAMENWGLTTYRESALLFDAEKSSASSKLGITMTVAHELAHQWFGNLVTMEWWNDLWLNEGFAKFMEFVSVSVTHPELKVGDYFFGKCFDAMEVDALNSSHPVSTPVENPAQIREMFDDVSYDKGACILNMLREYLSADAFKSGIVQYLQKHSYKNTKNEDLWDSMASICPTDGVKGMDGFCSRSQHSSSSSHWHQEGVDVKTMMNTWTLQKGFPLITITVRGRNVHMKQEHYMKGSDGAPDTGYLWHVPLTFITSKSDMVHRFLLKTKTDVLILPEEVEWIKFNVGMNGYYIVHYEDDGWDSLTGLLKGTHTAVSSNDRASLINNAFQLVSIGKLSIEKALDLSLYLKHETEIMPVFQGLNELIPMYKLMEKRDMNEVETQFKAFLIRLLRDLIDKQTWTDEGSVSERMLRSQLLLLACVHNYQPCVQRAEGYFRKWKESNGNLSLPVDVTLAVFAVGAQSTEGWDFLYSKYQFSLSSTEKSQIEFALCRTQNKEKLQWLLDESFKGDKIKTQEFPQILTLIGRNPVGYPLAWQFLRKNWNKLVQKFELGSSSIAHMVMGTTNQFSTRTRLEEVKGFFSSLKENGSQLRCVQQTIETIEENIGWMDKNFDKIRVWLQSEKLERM
# GSIS activator: primary screen for activators of insulin secretion dependent on glucose, INS-1E cells, GLuc reporter luminescence | INS-1E GLuc reporter insulin secretion, 2-3 h | activation, % at 16.6 µM | actives 0.61% (n = 370,000) | AID 743287;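 active = lowest replicate activation of at least 40%, so every replicate reaches that level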;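 also: 0% = median of neutral control wells and 100% = median of IBMX positive control wells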
# F508del corr: correctors of CFTR F508del function in bronchial epithelial cells. CFBE cells, YFP halide quenching; stimulated with forskolin plus potentiator P3; % fluorescence drop versus neutral controls. activity (quench increase), % at 7.58 µM. actives 0.36% (n = 350,000). AID 720511;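 active = mean added fluorescence quench of at least 8% versus neutral control, with both replicates also reaching 8%; inconclusive = only one of the mean or replicate conditions met; inactive = mean below 8% and not both replicates reaching 8%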;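 also: cells transiently co-express mutant CFTR-F508del with the halide-sensitive YFP; corrector assay measuring rescue of mutant channel to the surface after 24 h compound exposure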
# * = called active by the depositor; ? = inconclusive; · = no result given; [ ] = remark or other dose.
SMILES,E-sel inducer,DENV2 CPE,miR-122 sensor,ERAP1 inh,GSIS activator,F508del corr
CNC[C@@H]1Oc2ncccc2C(=O)N(C)C[C@H]1C,·,·,·,·,-7,·
C[C@H](CO)N1C[C@H](C)[C@@H](CN(C)Cc2ccc(Cl)c(Cl)c2)Oc2c(NC(=O)Nc3ccc(C(F)(F)F)cc3)cccc2C1=O,·,-10,12[16.7 µM],1,-8,3
O=C(Nc1ccc(F)cc1)N1CCCCN2[C@@H](CO)[C@@H](c3ccc(C#Cc4ccccc4)cc3)[C@@H]2C1,0,-14,-16[16.7 µM],0,44*,-5
COc1cc(C(=O)OCCn2c(=O)c3c(ncn3CCN(C)C)n(C)c2=O)cc(OC)c1OC,·,25*,·,1,1,3
O=C(Cn1[nH]c(=O)c2ccccc2c1=O)OCC(=O)c1ccc(F)c(F)c1,0,3,-1,1,·,0
Cc1cccc(NC(=S)N/N=C/c2cccc(O)c2)c1C,0,1,41,·,-16,11*
O=C(C1CCCCC1)N1CC(=O)N2[C@@H](CO)[C@H](c3ccc(C#Cc4cccc(F)c4)cc3)[C@@H]2C1,0,15,·,-2,2,9.6*
CC1(C)CC(NC(=O)COc2ccccc2Cl)CC(C)(C)N1,1,33*,-17,-3,2,1
CCOC(=O)C(C)Oc1cccc2c(=O)n(CC(=O)NCc3ccc(F)cc3)ccc12 (stereo unspecified),0,12,-5,·,42*,-1
CCCNC(=O)N1C[C@@H]2[C@H](c3ccccc31)[C@@H](CO)N2Cc1ccc(OC)cc1,1,-9,-12[16.7 µM],-2,2,0
COc1ccc2c3c(n(C)c2c1)[C@@H](CO)N(C(C)=O)CC31CN(C(=O)Nc2ccc(F)cc2)C1,0,4,·,-1,-4,-1
CN(C)Cc1cn(CC[C@@H]2CC[C@H](N)[C@@H](CO)O2)nn1,0,4,-3[16.7 µM],1,0,1
CC(C)n1c2ccccc2c2cc([N+](=O)[O-])ccc21,0,-2,·,1,-3,·
Nc1nnc(SCc2ccc(F)cc2)s1,·,·,-13,·,·,·
CC=Cc1ccc2n(c1=O)C[C@@H]1[C@@H](CO)[C@H](C(=O)NCC(F)(F)F)[C@H]2N1C(C)=O (mixture of isomers),0,76*,-6[16.7 µM],0,12,0
CCC(=O)Nc1nc2ccccc2n1Cc1ccc(C)cc1,·,·,4,·,-17,·
N#CC(C#N)=C1C=C2C=C(N3CCCCCC3)CCC2CC1 (stereo unspecified),·,-4,·,5,0,67*
O=S(=O)(NCCc1ccncc1)c1ccc(Br)cc1,·,·,192*,·,·,·
COc1ccccc1N1CCN(C(=O)c2cccc(C(=O)N3CCN(c4ccccc4OC)CC3)c2)CC1,·,-1,1,-2,-16,-6
Cc1sc2cc3c(c(C(=O)c4ccccc4)[n+]2c1C)-c1cccc2cccc-3c12,·,36*,·,5,-50,·
C[C@@H]1CN([C@H](C)CO)C(=O)c2ccccc2-c2ccccc2CO[C@@H]1CN(C)C(=O)Nc1ccc2c(c1)OCO2,-3,-1,·,0,15,1
O=C(C[C@H]1CC[C@@H]2[C@H](COC[C@H](O)CN2Cc2ccc(Oc3ccccc3)cc2)O1)N1CCc2ccccc2C1,·,-3,-9[16.7 µM],0,·,11*
CCN(CC)C(=O)C1=C(C)N(CCCN2CCCC2=O)C(=O)C(CC(=O)NCC2CCCCC2)C1 (stereo unspecified),0,74*,-1,10,-4,-4
Cc1noc(C)c1NC(=O)N[C@@H]1CC[C@H](CC(=O)N2CCCCC2)O[C@H]1CO,0,-2,·,-2,25,2
C[C@H]1CN([C@@H](C)CO)S(=O)(=O)c2ccc(C#CCN(C)C)cc2O[C@@H]1CN(C)C(=O)CN(C)C,0,4,0[16.7 µM],-3,10,1
SMILES,E-sel inducer,DENV2 CPE,miR-122 sensor,ERAP1 inh,GSIS activator,F508del corr
C/C=C/c1ccc2c(c1)O[C@@H](CN(C)C(=O)Nc1ccc(C(F)(F)F)cc1)[C@H](C)CN([C@H](C)CO)S2(=O)=O,0,-1,2[16.7 µM],1,-12,6
C[C@H]1CN([C@@H](C)CO)C(=O)c2cc(NS(=O)(=O)c3cn(C)cn3)ccc2O[C@@H]1CN(C)Cc1ccccc1,1,24*,-8[16.7 µM],-1,16,-1
O=C(N[C@H]1CC[C@H](CCn2cc(C3(O)CCCC3)nn2)O[C@H]1CO)C1CCOCC1,5,32*,·,-3,2,4
CC(=O)N1CC2(C1)[C@@H](c1ccc(-c3ccc(F)cc3)cc1)[C@@H](CO)N2C(C)=O,0,78*,·,1,-1,3
CCOC(=O)[C@]12CCCC=C1N(Cc1cccc3ccccc13)C(=O)[C@H](CC(=O)N1CCSCC1)C2,·,-6,·,-3,-8,0
CC(=O)Nc1ccc(NC(=O)c2ccccc2CCc2ccccc2)cc1,5,1,·,2,11,-6
COC(=O)[C@H]1[C@H](CO)[C@H]2Cn3c(ccc(/C=C/c4ccccc4)c3=O)[C@H]2N1C(=O)c1cnccn1,0,-7,-7[16.7 µM],1,-2,1
COc1ccc(N2CCc3c(C)nc4c(OC)cc(OC)cc4c32)cc1,0,3,·,1,3,11*
CNc1nc(N)c(C(=O)C(C)(C)C)s1,·,·,-2,-2,47*,·
Cc1ncc([N+](=O)[O-])n1Cc1ccccc1,·,50*,-11,3,·,6
Cc1ccccc1OCC(=O)OCC(=O)NCCNC(=O)COC(=O)COc1ccccc1C,1,44*,-5,-1,8,0
C=CCOc1cccc(C2C(C(=O)c3ccco3)=C(O)C(=O)N2Cc2cccnc2)c1 (stereo unspecified),33*,2,-7,1,1,2
CC(=O)N(C)C[C@@H]1Oc2cc(C#CCN(C)C)ccc2S(=O)(=O)N([C@@H](C)CO)C[C@H]1C,0,0,-1[16.7 µM],-2,19,-1
C[C@H]1CN([C@@H](C)CO)C(=O)c2cccc(NC(=O)Nc3ccc4c(c3)OCO4)c2O[C@H]1CN(C)Cc1ccc2c(c1)OCO2,1,27*,5[16.7 µM],1,-1,-1
Cc1[nH]c(=O)c(C#N)cc1-c1ccncc1,58*,9,0,-3,32,1
C[C@H](O)[C@@H]1CN2CCc3ccc(-c4ccc5c(c4)OCO5)cc3[C@@H]2C[C@@H]1N(C)C(=O)c1cccc(Cl)c1,0,4,·,-1,188*,3

# Assay outcomes from PubChem BioAssay.
